Compounds with a hit are over-represented: about 3.7% of the library has one in this group of screens.
KCNQ1 block: inhibitors of human KCNQ1 channel, primary screen, cell-based, thallium flux, high-throughput | CHO-K1 KCNQ1, FluxOR thallium flux fluorescence; active compounds read high | B-score at 10 µM | 310,000 tested, 1.3% active | AID 2642, 2010;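 active means compounds whose thallium flux B-score, printed positive for inhibition, exceeds three library SD while starting fluorescence stays within three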;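 further: channel opened by potassium depolarization with thallium stimulus after 20 min compound exposure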
KCNK3 inh: human KCNK3 channel inhibitors, primary screen, CHO cells, FluxOR thallium flux, B-score | 340,000 tested, 0.84% active | Potassium channel subfamily K member 3 (Homo sapiens), O14649 | AID 602410, 2012 | FluxOR fluorescence; active compounds read low | B-score at 10 µM;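 active means B-score under library mean minus 4 SD, starting fluorescence ratio at most library mean plus 5 SD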;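 further: more negative B-score means stronger inhibition of thallium flux through KCNK3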
Kir21 inh: inhibitors of mouse Kir2.1 inward-rectifier potassium channel; HEK293-Kir2.1, FluxOR thallium flux fluorescence; active compounds read low; 310,000 tested, 0.85% active; Inward rectifier potassium channel 2 (Mus musculus), P35561; B-score at 10 µM;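 active means fluorescence ratio B-score at or below minus 3 SD of library scores, with starting-brightness B-score within 2 SD, cut at about -4.2 in these data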;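 further: channel flux triggered by added potassium and thallium sulfate stimulus; B-score of peak minus minimum fluorescence over baseline after thallium stimulus; more negative B-score means stronger Kir2.1 block with less thallium influx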
KCNQ1 pot: potentiators or activators of KCNQ1 channel, primary screen, cell-based, thallium flux, high-throughput. Potassium voltage-gated channel subfamily KQT member 1 (Homo sapiens), P51787. CHO-K1 KCNQ1, thallium flux FluxOR fluorescence; active compounds read high. B-score at 10 µM. 310,000 tested, 0.35% active. AID 2648, 2010;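 active means fluorescence ratio B-score, a plate-corrected score, at least three library SD, with initial intensity B-score within 5 SD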
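Assay system: CHO-K1 cells stably expressing KCNQ1; Medium: assay buffer with matched DMSO; Also added: K+/Tl+ depolarizing stimulus; Dosing: single dose; Timing: dye 90 min, compound 20 min, room temperature; Measured by: kinetic FluxOR thallium fluorescence, 10-s 1-Hz baseline, 110-s post-stimulus read; Read-out: peak-minus-minimum fluorescence over initial fluorescence, negative-control normalized, B-scored.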
hERG protect: hERG rescue from dofetilide block, primary screen, cell-based, CHO-hERG, FluxOR thallium flux, dofetilide IC70; activation (rescue from dofetilide block), less the hit threshold, % at 10 µM; dofetilide IC70 present; Voltage-gated inwardly rectifying potassium channel KCNH2 (Homo sapiens), Q12809; 310,000 tested, 0.51% active;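 active means activation above the mean of controls blocked by dofetilide plus 5 SD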;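 further: thallium influx through hERG after potassium depolarization seen as dye fluorescence rise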
KCNK9 block: KCNK9 potassium channel inhibitors, primary screen, HEK293 cells, thallium flux; 310,000 tested, 1.2% active; AID 488922, 2010; B-score at 10 µM; FluxOR thallium flux fluorescence; active compounds read low;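 active means ratio B-score over 3 SD below the library mean, with starting fluorescence within 5 SD of its mean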;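 further: negative B-score means less thallium flux so channel inhibition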
Target sequence (Q9NPC2 whole entry, looked up): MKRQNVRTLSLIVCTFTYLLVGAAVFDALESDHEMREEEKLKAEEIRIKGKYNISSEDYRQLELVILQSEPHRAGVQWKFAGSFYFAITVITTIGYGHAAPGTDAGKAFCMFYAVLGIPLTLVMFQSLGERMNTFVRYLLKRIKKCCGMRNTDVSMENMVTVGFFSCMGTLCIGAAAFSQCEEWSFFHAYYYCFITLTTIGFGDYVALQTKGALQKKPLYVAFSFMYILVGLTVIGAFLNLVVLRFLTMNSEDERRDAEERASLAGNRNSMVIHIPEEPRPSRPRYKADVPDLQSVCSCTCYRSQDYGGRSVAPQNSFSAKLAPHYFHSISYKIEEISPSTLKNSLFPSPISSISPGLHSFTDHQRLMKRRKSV
KCNK9 block conf: KCNK9 potassium channel inhibitors, confirmation, HEK293 cells, thallium flux, duplicate; shares compounds with KCNK9 block; 4,900 tested, 43% active; FluxOR thallium flux fluorescence; inhibition, % at 10 µM; AID 492992, 2010;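 active means thallium signal inhibited by more than 5 SD of the compound-free buffer control wells, on both duplicate plates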;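 further: 0% = assay buffer control wells without compound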
Kir2-1 spec: mouse Kir2.1 channel inhibition, confirmation, selectivity assay for KCNK9 modulator project, cell-based, HEK293, thallium flux; AID 492993, 2010; shares compounds with KCNK9 block; Kir2.1 cells, FluxOR thallium flux fluorescence; inhibition, % at 10 µM; 4,900 tested, 4% active;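 active means thallium signal drop more than 5 SD beyond the mean of the no-compound control wells, seen in both duplicate plates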;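 further: signal is fluorescence rise after thallium addition divided by baseline fluorescence; plate controls were assay buffer only for no effect and full block by chlorpromazine control for full effect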
KCNK9 uninduced: thallium flux in non-induced HEK293 cells, confirmation, counter-screen for KCNK9 inhibitor project, cell-based, second counter screen, non-induced KCNK9-HEK293; shares compounds with KCNK9 block; FluxOR thallium flux; inhibition, % at 10 µM; 4,900 tested, 40% active; AID 492997, 2010;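 active means thallium signal drop beyond 5 SD of the untreated control mean, on both duplicate plates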;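 further: plate controls were buffer only IC0 wells for no effect and SID17386958 at its maximal inhibitory level for full effect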
KCNK3 confirm: retest of human KCNK3 channel inhibitors, confirmation, CHO cells, FluxOR thallium flux, triplicate; shares compounds with KCNK3 inh; FluxOR fluorescence; 0% buffer, 100% carvedilol maximal block; ratio percent of control, % at 10 µM; 2,400 tested, 99% active; AID 651638, 2012;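 active means ratio percent of control, averaged over triplicates, above buffer control mean plus 5 SD, cut at about 64% in these data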;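 further: ratio is the fluorescence rise from min to max over baseline after thallium stimulus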
KCNK3 uninduced: thallium flux inhibition in non-induced cells, primary screen, counter-screen for KCNK3 inhibitor project, cell-based, non-induced KCNK3 line, FluxOR thallium, triplicate. shares compounds with KCNK3 inh. thallium flux ratio (lower = more inhibition) at 10 µM. 2,400 tested, 40% active. non-induced KCNK3 parental cells; active compounds read low;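 active means thallium flux ratio, averaged over three wells, more than 5 SD below the buffer control mean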;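 further: host cells are CHO cells without KCNK3 induction; ratio is peak minus trough fluorescence over baseline then normalized to buffer controls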
An asterisk follows results filed as active.

What do the screens show for `CC(OC(=O)c1cccs1)C(=O)NC1CCCCC1C` (configuration not stated)?
KCNK3 inh: inactive

How did CC1CCC(NC(=O)CN2C(=O)NC3(CCCCCC3)C2=O)CC1 (configuration not stated) do in these assays?
KCNK3 inh: inactive

How did COc1ccc(/C=N/NC(=O)c2ccoc2C)cc1COc1c(C)cccc1C do in these assays?
KCNQ1 block: 12*; KCNK3 inh: -13*; Kir21 inh: -0.65; KCNQ1 pot: inactive; hERG protect: -14; KCNK9 block: -11*; KCNK9 block conf: 48%*; Kir2-1 spec: inactive; KCNK9 uninduced: inactive; KCNK3 confirm: 113*; KCNK3 uninduced: 0.14*

How did COc1nc(N2CCCCCC2)nc(N2CCCCCC2)n1 do in these assays?
KCNQ1 block: inactive; KCNK3 inh: inactive; Kir21 inh: -0.94; KCNQ1 pot: inactive; hERG protect: -12; KCNK9 block: -11*; KCNK9 block conf: inactive; Kir2-1 spec: inactive; KCNK9 uninduced: 54%*; KCNK3 confirm: 99*; KCNK3 uninduced: inactive

Results for COc1ccc(OCCN2CCN(S(=O)(=O)c3ccccc3C(F)(F)F)CC2)cc1 ?
KCNK3 inh: inactive

Results for Cc1ccc(NC(=S)N(CCN2CCCCC2)Cc2ccco2)cc1Cl ?
KCNQ1 block: inactive; KCNK3 inh: -10*; Kir21 inh: 1.1; KCNQ1 pot: inactive; hERG protect: -10; KCNK9 block: -8.2*; KCNK9 block conf: inactive; Kir2-1 spec: inactive; KCNK9 uninduced: 26%*; KCNK3 confirm: 108*; KCNK3 uninduced: inactive

What do the screens show for `CC(NC(=O)C1CCC(C(C)(C)C)CC1)C(c1ccccc1)N1CCOCC1` (configuration not stated)?
KCNQ1 block: inactive; KCNK3 inh: inactive; Kir21 inh: -1.8; KCNQ1 pot: inactive; hERG protect: -10; KCNK9 block: inactive; KCNK9 block conf: inactive; Kir2-1 spec: inactive; KCNK9 uninduced: inactive

Results for O=C(COCC(=O)Nc1cccc(C(F)(F)F)c1)Nc1cccc(C(F)(F)F)c1 ?
KCNQ1 block: inactive; KCNK3 inh: inactive; Kir21 inh: 0.31; KCNQ1 pot: inactive; hERG protect: -13; KCNK9 block: inactive

What do the screens show for `Cc1cc(NC(=S)N(CCN2CCCCC2)Cc2ccco2)ccc1Cl`?
KCNQ1 block: inactive; KCNK3 inh: -11*; Kir21 inh: 1.7; KCNQ1 pot: inactive; hERG protect: -13; KCNK9 block: -8.2*; KCNK9 block conf: 25%*; Kir2-1 spec: inactive; KCNK9 uninduced: 28%*; KCNK3 confirm: 108*; KCNK3 uninduced: inactive

How did Nn1cnc2scc(-c3ccco3)c2c1=O do in these assays?
KCNQ1 block: inactive; KCNK3 inh: inactive; Kir21 inh: -0.4; KCNQ1 pot: inactive; hERG protect: -5; KCNK9 block: inactive

How did Cc1cccc(NC(=S)NCC(c2ccccc2)N(C)C)c1 (configuration not stated) do in these assays?
KCNQ1 block: inactive; KCNK3 inh: inactive; Kir21 inh: -0.93; KCNQ1 pot: inactive; hERG protect: -17; KCNK9 block: inactive

How did CCn1nc(C(=O)OC(C(=O)c2c[nH]c3ccccc23)c2ccccc2)c2ccccc2c1=O (configuration not stated) do in these assays?
KCNQ1 block: 8*; KCNK3 inh: -9*; Kir21 inh: -0.02; KCNQ1 pot: inactive; hERG protect: -20; KCNK9 block: -11*; KCNK9 block conf: 32%*; Kir2-1 spec: inactive; KCNK9 uninduced: inactive; KCNK3 confirm: 89*; KCNK3 uninduced: inactive

What do the screens show for `CC(C)N(CCNC(=O)c1nn(Cc2ccccc2)c(=O)c2ccccc12)C(C)C`?
KCNQ1 block: inactive; KCNK3 inh: inactive; Kir21 inh: -0.35; KCNQ1 pot: inactive; hERG protect: -5; KCNK9 block: inactive

Results for COc1ccc(NC(=O)c2sccc2SCc2cccc(C(F)(F)F)c2)cc1 ?
KCNQ1 block: inactive; KCNK3 inh: -9.1*; Kir21 inh: -4.5*; KCNQ1 pot: inactive; hERG protect: -5; KCNK9 block: -16*; KCNK9 block conf: 54%*; Kir2-1 spec: 34%*; KCNK9 uninduced: 40%*; KCNK3 confirm: 118*; KCNK3 uninduced: inactive

Assay outcomes as filed in PubChem BioAssay.
